Experimental data: ChEMBL document CHEMBL1240409, “Design, synthesis and evaluation of (E)-alpha-benzylthio chalcones as novel inhibitors of BCR-ABL kinase” (Bioorg Med Chem, 2010)

Columns and labels:
K562 = experiment: Growth inhibition of human K562 cells expressing p210Bcr/Abl after 96 hrs by trypan blue exclusion assay; assay type: functional, cell-based; conditions: K562, 96 h
Method in brief: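 K562 cells were kept in RPMI with 10% FBS and penicillin–streptomycin at 37 °C under 5% CO2. Cells were seeded at 1 × 10^5 cells/mL with a range of compound concentrations, using DMSO as the negative control. After 96 h, viability was counted by Trypan blue exclusion and expressed as percent of DMSO control to derive GI50.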

DU-145 = experiment: Growth inhibition of human DU145 cells after 96 hrs by trypan blue exclusion assay; assay type: functional; conditions: DU-145, 96 h

Compound | GI50 (K562) [µM] | GI50 (DU-145) [µM]
O=C(/C(=C\c1ccc(O)c([N+](=O)[O-])c1)S(=O)(=O)Cc1ccc(Br)cc1)c1ccc(Br)cc1 | 1 | 10
O=C(/C(=C\c1ccc(F)cc1F)Sc1ccc(Br)cc1)c1ccc(Cl)cc1 | 1 | 1
Cc1ccc(CS(=O)(=O)/C(=C/c2cc(C)cc(C)c2)C(=O)c2ccc(Cl)cc2)cc1 | 10 | 10
COc1cc(/C=C(\C(=O)c2ccc(Cl)cc2)S(=O)(=O)Cc2ccccc2Cl)cc(OC)c1 | 50 | > 100
Cc1ccc(S/C(=C/c2ccc(-c3ccccc3)cc2)C(=O)c2ccc(Br)cc2)cc1 | 25 | 50
COc1cc(OC)c(C=C(C(=O)c2ccc(Cl)cc2)[S+]([O-])Cc2ccccc2Cl)c(OC)c1 (stereo not drawn) | 50 | 10
Cc1ccc(C)c(/C=C(\C(=O)c2ccc(Cl)cc2)S(=O)(=O)Cc2ccc(Cl)cc2)c1 | 10 | 10
O=C(/C(=C\c1ccc(I)cc1)Sc1ccc(Br)cc1)c1ccc(Br)cc1 | 1 | 1
Cc1ccc(S(=O)(=O)/C(=C/c2c(F)c(F)c(F)c(F)c2F)C(=O)c2ccc(Cl)cc2)cc1 | 50 | > 100
Cc1ccc(CS(=O)(=O)/C(=C/c2ccc(Cl)cc2)C(=O)c2ccc(Cl)cc2)cc1 | 25 | 25
O=C(/C(=C\c1ccccc1OCc1ccccc1)SCc1ccc(Cl)c(Cl)c1)c1ccc(Cl)cc1 | 10 | 10
Cc1ccc(C)c(/C=C(\C(=O)c2ccc(Cl)cc2)S(=O)(=O)c2ccc(Br)cc2)c1 | 1 | 1
CSc1ccc(/C=C(/SCc2ccc(C)cc2)C(=O)c2ccc(Cl)cc2)cc1 | 10 | 25
COc1ccc(S/C(=C/c2ccc(Br)cc2)C(=O)c2ccc(Br)cc2)cc1 | 6 | 20
O=C(/C(=C\c1c(O)cc(O)cc1O)S(=O)(=O)c1ccc(Br)cc1)c1ccc(Cl)cc1 | > 100 | > 100
O=C(/C(=C\c1ccc(O)cc1)SCc1ccc(Cl)cc1)c1ccc(Cl)cc1 | 1 | 10
O=C(/C(=C\c1ccc(O)cc1O)SCc1cccc(Cl)c1)c1ccc(Br)cc1 | 25 | 50
O=C(/C(=C\c1ccc(O)cc1)S(=O)(=O)Cc1ccc(Cl)c(Cl)c1)c1ccc(Cl)cc1 | 10 | 10
O=C(/C(=C\c1ccc(OCc2ccccc2)cc1)S(=O)(=O)Cc1ccc(Cl)cc1)c1ccc(Cl)cc1 | 1 | 1
O=C(/C(=C\c1ccc(Cl)cc1)SCc1ccccc1Cl)c1ccc(Cl)cc1 | 1 | 12
O=C(/C(=C\c1ccc(O)cc1)SCc1ccc(F)cc1)c1ccc(Cl)cc1 | 10 | 25
Cc1ccc(CS(=O)(=O)/C(=C/c2c[nH]c3ccc(Br)cc23)C(=O)c2ccc(Cl)cc2)cc1 | 10 | 10
Cc1ccc(CS/C(=C/c2ccc(O)c(O)c2O)C(=O)c2ccc(Cl)cc2)cc1 | 50 | 50
O=C(/C(=C\c1ccc([N+](=O)[O-])c(O)c1)Sc1ccc(Br)cc1)c1c(F)c(F)c(F)c(F)c1F | 1 | 1
COc1cc(OC)c(/C=C(\C(=O)c2ccc(Cl)cc2)S(=O)(=O)Cc2ccc(F)cc2)c(OC)c1 | 1 | 25

Compound | GI50 (K562) [µM] | GI50 (DU-145) [µM]
Cc1ccc(/C=C(/SCc2ccc(Cl)cc2)C(=O)c2ccc([N+](=O)[O-])cc2)s1 | 25 | 25
CC(=O)c1ccc(/C=C(/Sc2ccc(C)cc2)C(=O)c2ccc(Br)cc2)cc1 | 50 | 50
Cc1ccc(S/C(=C/c2c(O)cc(O)cc2O)C(=O)c2ccc(Br)cc2)cc1 | 50 | > 100
Cc1ccc(S/C(=C/c2c[nH]c3ccc(Br)cc23)C(=O)c2ccc(Br)cc2)cc1 | 10 | 1
COc1ccccc1/C=C(/SCc1ccc(Cl)cc1)C(=O)c1ccc(Br)cc1 | 10 | 1
Cc1ccsc1/C=C(\C(=O)c1ccc(Cl)cc1)S(=O)(=O)Cc1ccc(Cl)cc1 | 25 | 25
Cc1ccc(S/C(=C/c2ccc(F)cc2C(F)(F)F)C(=O)c2ccc(Br)cc2)cc1 | 25 | 25
CN(C)c1ccc(/C=C(/Sc2ccc(Br)cc2)C(=O)c2ccc(Cl)cc2)cc1 | > 100 | > 100
O=C(/C(=C\c1c[nH]c2ccc(Cl)cc12)SCc1ccc(F)cc1)c1ccc(Br)cc1 | 1 | 1
O=C(/C(=C\c1c(O)cc(O)cc1O)SCc1ccc(Cl)cc1)c1ccc(Cl)cc1 | > 100 | > 100
CCOc1ccc(/C=C(\C(=O)c2ccc(Br)cc2)S(=O)(=O)c2ccc(Br)cc2)c(OCC)c1 | 1 | 10
COc1ccc(/C=C(/Sc2ccc(C)cc2)C(=O)c2ccc(Cl)cc2)cc1O | 1 | 1
O=C(/C(=C\c1cc(Cl)cc(Cl)c1Cl)SCc1ccc(Cl)cc1)c1ccc(Br)cc1 | 1 | 1
Cc1ccc(CS/C(=C/c2ccc(F)cc2C(F)(F)F)C(=O)c2ccc(Cl)cc2)cc1 | 50 | 50
O=C(/C(=C\c1ccc([N+](=O)[O-])c(O)c1)Sc1c(F)c(F)c(F)c(F)c1F)c1ccc(Br)cc1 | 1 | 10
O=C(/C(=C\c1cc(Cl)cc(Cl)c1Cl)Sc1ccccc1Br)c1ccc(Cl)cc1 | 50 | 25
O=C(/C(=C\c1ccc(O)c([N+](=O)[O-])c1)Sc1ccc(Br)cc1)c1ccc(Br)cc1 | 1 | 1
COc1ccccc1/C=C(\C(=O)c1ccc(Br)cc1)S(=O)(=O)Cc1ccc(F)cc1 | 25 | 25
COc1ccc(/C=C(\C(=O)c2ccc(Cl)cc2)S(=O)(=O)c2ccc(C)cc2)cc1O | 1 | 1
Cc1ccc(CS/C(=C/c2ccc(F)c(C)c2)C(=O)c2ccc(Cl)cc2)cc1 | 10 | 25
Cc1ccc(S/C(=C/c2ccc(F)cc2F)C(=O)c2ccc(Br)cc2)cc1 | > 100 | > 100
CCOc1ccc(/C=C(/SCc2ccc(C)cc2)C(=O)c2ccc(Cl)cc2)cc1OC | 25 | 25
Cc1ccc(S/C(=C/c2c[nH]c3ccccc23)C(=O)c2ccc(Cl)cc2)cc1 | 1 | 10
COc1ccc(/C=C(\C(=O)c2ccc(Br)cc2)S(=O)(=O)c2ccc(Br)cc2)cc1 | 10 | 25
Cc1ccc(S/C(=C/c2ccc(Cl)cc2)C(=O)c2ccc(Br)cc2)cc1 | 1 | 10

Compound | GI50 (K562) [µM] | GI50 (DU-145) [µM]
O=C(/C(=C\c1ccc(I)cc1)S(=O)(=O)c1ccc(Br)cc1)c1ccc(Br)cc1 | 9 | 1
Cc1ccc(CS/C(=C/c2c[nH]c3ccc(Cl)cc23)C(=O)c2ccc(Cl)cc2)cc1 | 1 | 1
COc1ccc(/C=C(\C(=O)c2ccc(Cl)cc2)S(=O)(=O)Cc2ccc(Cl)cc2)c(OC)c1OC | 1 | 10
Cc1ccc(CS/C(=C/c2ccc(C(=O)O)cc2)C(=O)c2ccc(Cl)c([N+](=O)[O-])c2)cc1 | 1 | 10
O=C(/C(=C\c1ccc(F)cc1C(F)(F)F)SCc1ccc(F)cc1)c1ccc(Br)cc1 | 10 | 10
CCOc1ccc(/C=C(\C(=O)c2ccc(Cl)cc2)S(=O)(=O)Cc2ccc(F)cc2)cc1OC | 25 | 50
O=C(/C(=C\c1ccc(O)c([N+](=O)[O-])c1)S(=O)(=O)c1ccc(I)cc1)c1ccc(Br)cc1 | 25 | 25
Cc1ccc(S(=O)(=O)/C(=C/c2ccc(C)s2)C(=O)c2ccc(Cl)cc2)cc1 | 25 | 50
COc1ccccc1/C=C(/SCc1ccccc1F)C(=O)c1ccc(Cl)cc1 | 1 | 10
Cc1ccc(CS(=O)(=O)/C(=C/c2c(O)cc(O)cc2O)C(=O)c2ccc(Cl)cc2)cc1 | > 100 | > 100
Cc1ccc(CS/C(=C/c2c[nH]c3ccc(Br)cc23)C(=O)c2ccc(Cl)cc2)cc1 | 1 | 1
Cc1ccc(CS(=O)(=O)/C(=C/c2c[nH]c3ccccc23)C(=O)c2ccc(Cl)cc2)cc1 | > 100 | 25
COc1ccc(S(=O)(=O)/C(=C/c2ccc(Br)cc2)C(=O)c2ccc(Br)cc2)cc1 | 6 | 6
COc1ccc(/C=C(/SCc2ccc(Cl)cc2)C(=O)c2ccc(Cl)cc2)cc1 | 1 | 10
Cc1ccc(CS(=O)(=O)/C(=C/c2ccc(C)s2)C(=O)c2ccc(Cl)cc2)cc1 | 25 | 25
Cc1ccc(S/C(=C/c2c[nH]c3ccc(Cl)cc23)C(=O)c2ccc(Cl)cc2)cc1 | 1 | 1
COc1ccc(C=C(C(=O)c2ccc(OC)cc2)S(=O)(=O)Cc2ccc([N+](=O)[O-])cc2)cc1 | 10 | 25
O=C(O)c1ccc(C(=O)/C(=C\c2ccccc2F)SCc2ccc(Br)cc2)cc1 | 10 | 10
O=C(O)c1ccc(C(=O)/C(=C\c2ccc(Br)cc2)SCc2ccc(F)cc2)cc1 | > 100 | > 100
Cc1ccc(S/C(=C/c2ccc(Cl)cc2Cl)C(=O)c2ccc(Cl)cc2)cc1 | 10 | 10
Cc1ccc(C)c(/C=C(\C(=O)c2ccc(Br)cc2)S(=O)(=O)Cc2ccc(F)cc2)c1 | 1 | 1
Cc1ccc(S/C(=C/c2c[nH]c3ccccc23)C(=O)c2ccc(Br)cc2)cc1 | 10 | 10
CN(C)c1ccc(/C=C(/SCc2ccc(F)cc2)C(=O)c2ccc(Cl)cc2)cc1 | 1 | 50
Cc1ccc(S/C(=C/c2ccc(F)c(C)c2)C(=O)c2ccc(Br)cc2)cc1 | 1 | 25
